Experimental data from ChEMBL document CHEMBL1152298 (J Med Chem, 2008).
Active and inactive are the calls of the source. The calls are words filed in the database; no cut-off is given here.

Legend:
[1] = biological target: GABA A receptor alpha-3/beta-2/gamma-2 (Rattus norvegicus, UniProt P18508+P20236+P63138); assay: Displacement of [3H]Ro-151788 from benzodiazepine binding site of GABAA alpha-3-beta-2-gamma-2 receptor expressed in HEK293T cells; type: cell-based, HEK-293T
Outline: (§1)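 α2 or α3 subunits were co-transfected with β2 and γ2, all in pRK5, into HEK293T cells by CaHPO4 precipitation at 4 μg per subunit. Membranes were prepared at 48 h. IC50 came from a one-site competition fit and was converted to Ki by Cheng-Prusoff. Mean ± SD of ≥3 experiments.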

[2] = biological target: GABA A receptor alpha-2/beta-2/gamma-2 (Rattus norvegicus, UniProt P18508+P23576+P63138); assay: Displacement of [3H]Ro-151788 from benzodiazepine binding site of GABAA alpha-2-beta-2-gamma-2 receptor expressed in HEK293T cells; type: cell-based, HEK-293T; outline: as §1
[3] = Displacement of [3H]Ro-151788 from benzodiazepine binding site of GABAA alpha-1-beta-2-gamma-2 D56C receptor mutant expressed in HEK293T cells; type: cell-based; conditions: hek-293t
[4] = Displacement of [3H]Ro-151788 from benzodiazepine binding site of GABAA alpha-1-beta-2-gamma-2 A79C receptor mutant expressed in HEK293T cells; type: cell-based; conditions: hek-293t
[5] = Displacement of [3H]Ro-151788 from benzodiazepine binding site of GABAA alpha-1-beta-2-gamma-2 T81C receptor mutant expressed in HEK293T cells; type: cell-based; conditions: hek-293t
[6] = Displacement of [3H]Ro-151788 from benzodiazepine binding site of GABAA alpha-1-beta-2-gamma-2 T126C receptor mutant expressed in HEK293T cells; type: cell-based; conditions: hek-293t
[7] = Displacement of [3H]Ro-151788 from benzodiazepine binding site of GABAA alpha-1-beta-2-gamma-2 M130C receptor mutant expressed in HEK293T cells; type: cell-based; conditions: hek-293t
[8] = Displacement of [3H]Ro-151788 from benzodiazepine binding site of GABAA alpha-1-beta-2-gamma-2 R132C receptor mutant expressed in HEK293T cells; type: cell-based; conditions: hek-293t
[9] = Displacement of [3H]Ro-151788 from benzodiazepine binding site of GABAA alpha-1-beta-2-gamma-2 L140C receptor mutant expressed in HEK293T cells; type: cell-based; conditions: hek-293t
[10] = Displacement of [3H]Ro-151788 from benzodiazepine binding site of GABAA alpha-1-beta-2-gamma-2 T142C receptor mutant expressed in HEK293T cells; type: cell-based; conditions: hek-293t
[11] = Displacement of [3H]Ro-151788 from benzodiazepine binding site of GABAA alpha-1-beta-2-gamma-2 […] receptor mutant expressed in HEK293T cells; type: cell-based; conditions: hek-293t
[12] = Displacement of [3H]Ro-151788 from benzodiazepine binding site of GABAA alpha-1-beta-2-gamma-2 R185C receptor mutant expressed in HEK293T cells; type: cell-based; conditions: hek-293t
[13] = Displacement of [3H]Ro-151788 from benzodiazepine binding site of GABAA alpha-1-beta-2-gamma-2 R194C receptor mutant expressed in HEK293T cells; type: cell-based; conditions: hek-293t
Outline: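 Transiently expressed in HEK293T (CaHPO4 transfection, equal α/β/γ DNA, 4 μg/subunit; cysteine-mutant γ2L with WT α1, β2). […] One-site competition fit for IC50; Ki by Cheng-Prusoff; mean ± SD, three experiments in triplicate; mutant/WT Ki ratio.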

[14] = Displacement of [3H]Ro15-1788 from benzodiazepine binding site of GABAA alpha-1 F99C beta2gamma2 receptor mutant expressed in HEK293T cells; type: cell-based; conditions: hek-293t
[15] = Displacement of [3H]Ro15-1788 from benzodiazepine binding site of GABAA alpha-1 G157C beta2gamma2 receptor mutant expressed in HEK293T cells; type: cell-based; conditions: hek-293t
[16] = Displacement of [3H]Ro-151788 from benzodiazepine binding site of GABAA alpha1 A160C beta2gamma2 receptor mutant expressed in HEK293T cells; type: cell-based; conditions: hek-293t
[17] = Displacement of [3H]Ro15-1788 from benzodiazepine binding site of GABAA alpha1 T162C beta-2-gamma-2 receptor mutant expressed in HEK293T cells; type: cell-based; conditions: hek-293t
Outline: (§2)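 Cysteine mutant α1 subunit made by recombinant PCR, co-transfected with WT β2 and γ2L (equal DNA ratios, 4 μg/subunit, CaHPO4 method) into HEK293T cells; membranes harvested 48 h post-transfection. One-site competition fit; Ki by Cheng-Prusoff; three experiments in triplicate, mean ± SD.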

[18] = Displacement of [3H]Ro15-1788 from benzodiazepine binding site of GABAA alpha-1 G200C beta2gamma2 receptor mutant expressed in HEK293T cells; type: cell-based; conditions: hek-293t
[19] = Displacement of [3H]Ro-151788 from benzodiazepine binding site of GABAA alpha1 V202C beta2gamma2 receptor mutant expressed in HEK293T cells; type: cell-based; conditions: hek-293t
[20] = Displacement of [3H]Ro-151788 from benzodiazepine binding site of GABAA alpha1 S204C beta2gamma2 receptor mutant expressed in HEK293T cells; type: cell-based; conditions: hek-293t
[21] = Displacement of [3H]Ro-151788 from benzodiazepine binding site of GABAA alpha1 S205C beta2gamma2 receptor mutant expressed in HEK293T cells; type: cell-based; conditions: hek-293t
[22] = Displacement of [3H]Ro15-1788 from benzodiazepine binding site of GABAA alpha-1 T206C beta2gamma2 receptor mutant expressed in HEK293T cells; type: cell-based; conditions: hek-293t
[23] = Displacement of [3H]Ro15-1788 from benzodiazepine binding site of GABAA alpha-1 V211C beta2gamma2 receptor mutant expressed in HEK293T cells; type: cell-based; conditions: hek-293t; outline: as §2
HEK-293T [24] = assay: Displacement of [3H]Ro-151788 from benzodiazepine binding site of GABAA alpha-1-beta-2-gamma-2 F77C receptor mutant expressed in HEK293T cells; type: cell-based
Outline: (§3)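 HEK293T cells in MEM with 10% FBS were transiently transfected by CaHPO4 precipitation with α1, β2 and γ2L subunits (WT or PCR-made, sequence-verified cysteine mutant) in pUNIV, using equal ratios at 4 μg per subunit. Membranes were harvested at 48 h. […] Ki was derived from a one-site fit using Cheng-Prusoff. Mean ± SD, three experiments in triplicate.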

HEK-293T [25] = assay: Displacement of [3H]Ro-151788 from benzodiazepine binding site of GABAA alpha1 D97C beta2gamma2 receptor mutant expressed in HEK293T cells; type: cell-based; outline: as §3
HEK-293T [26] = assay: Displacement of [3H]Ro15-1788 from benzodiazepine binding site of GABAA alpha1 Y209C beta2gamma2 receptor mutant expressed in HEK293T cells; type: cell-based; outline: as §3

Chain of GABA A receptor alpha-2/beta-2/gamma-2 (P18508 whole entry): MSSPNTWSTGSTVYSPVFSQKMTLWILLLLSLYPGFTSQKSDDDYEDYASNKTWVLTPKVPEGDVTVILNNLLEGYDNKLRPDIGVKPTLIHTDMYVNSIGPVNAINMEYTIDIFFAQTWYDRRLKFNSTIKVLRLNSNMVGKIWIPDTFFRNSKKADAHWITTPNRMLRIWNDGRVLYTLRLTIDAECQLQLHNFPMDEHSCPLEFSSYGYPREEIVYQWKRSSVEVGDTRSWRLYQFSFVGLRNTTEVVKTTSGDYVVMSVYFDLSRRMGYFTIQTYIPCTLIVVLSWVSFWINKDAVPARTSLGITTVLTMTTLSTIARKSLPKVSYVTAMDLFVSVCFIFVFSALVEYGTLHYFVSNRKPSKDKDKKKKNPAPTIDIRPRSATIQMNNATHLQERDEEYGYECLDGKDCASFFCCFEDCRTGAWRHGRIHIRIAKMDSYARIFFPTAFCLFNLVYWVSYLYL
Chain of GABA A receptor alpha-2/beta-2/gamma-2 (P23576 whole entry): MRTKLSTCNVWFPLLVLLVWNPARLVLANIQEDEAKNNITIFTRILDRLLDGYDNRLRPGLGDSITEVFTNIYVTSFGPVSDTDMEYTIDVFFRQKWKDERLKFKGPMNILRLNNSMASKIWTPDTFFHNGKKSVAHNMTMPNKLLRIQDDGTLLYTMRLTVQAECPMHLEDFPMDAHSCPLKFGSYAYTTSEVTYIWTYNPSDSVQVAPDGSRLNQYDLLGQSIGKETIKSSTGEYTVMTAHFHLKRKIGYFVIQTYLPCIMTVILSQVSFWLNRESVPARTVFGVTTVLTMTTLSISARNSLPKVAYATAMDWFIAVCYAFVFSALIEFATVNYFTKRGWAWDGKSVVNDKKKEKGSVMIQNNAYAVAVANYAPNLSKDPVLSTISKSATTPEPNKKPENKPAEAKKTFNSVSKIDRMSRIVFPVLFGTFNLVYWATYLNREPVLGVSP
Chain of GABA A receptor alpha-2/beta-2/gamma-2 (P63138 whole entry): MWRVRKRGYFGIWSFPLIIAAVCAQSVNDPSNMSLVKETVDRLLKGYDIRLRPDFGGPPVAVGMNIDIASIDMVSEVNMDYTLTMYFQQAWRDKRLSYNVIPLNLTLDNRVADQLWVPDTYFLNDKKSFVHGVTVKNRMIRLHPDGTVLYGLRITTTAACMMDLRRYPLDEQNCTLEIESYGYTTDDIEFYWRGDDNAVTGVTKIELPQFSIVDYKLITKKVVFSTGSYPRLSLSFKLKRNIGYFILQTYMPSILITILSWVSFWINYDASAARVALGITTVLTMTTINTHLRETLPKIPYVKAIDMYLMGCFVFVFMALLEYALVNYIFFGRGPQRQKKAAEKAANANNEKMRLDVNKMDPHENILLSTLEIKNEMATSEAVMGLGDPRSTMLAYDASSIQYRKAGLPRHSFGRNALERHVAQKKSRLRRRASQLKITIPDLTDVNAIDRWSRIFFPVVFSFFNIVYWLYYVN
Chain of GABA A receptor alpha-3/beta-2/gamma-2 (P18508 whole entry): as the sequence (P18508 whole entry) above
Chain of GABA A receptor alpha-3/beta-2/gamma-2 (P20236 whole entry): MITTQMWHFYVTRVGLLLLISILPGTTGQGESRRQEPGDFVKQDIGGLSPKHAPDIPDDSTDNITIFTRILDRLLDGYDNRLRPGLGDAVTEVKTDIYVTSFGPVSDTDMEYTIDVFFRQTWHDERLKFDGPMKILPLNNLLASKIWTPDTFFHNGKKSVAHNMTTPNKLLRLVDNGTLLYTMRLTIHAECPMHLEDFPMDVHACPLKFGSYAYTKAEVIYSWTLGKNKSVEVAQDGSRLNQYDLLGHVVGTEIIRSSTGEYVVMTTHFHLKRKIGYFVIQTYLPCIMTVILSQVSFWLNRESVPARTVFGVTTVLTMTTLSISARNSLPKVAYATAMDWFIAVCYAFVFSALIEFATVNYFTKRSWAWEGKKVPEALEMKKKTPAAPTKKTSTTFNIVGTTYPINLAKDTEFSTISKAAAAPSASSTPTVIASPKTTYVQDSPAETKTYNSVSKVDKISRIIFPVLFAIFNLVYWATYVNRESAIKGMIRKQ
Chain of GABA A receptor alpha-3/beta-2/gamma-2 (P63138 whole entry): as the sequence (P63138 whole entry) above

`CN1CCN(C(=O)O[C@H]2c3nccnc3C(=O)N2c2ccc(Cl)cn2)CC1` [ESZOPICLONE] showed a Ki [1] of 162 nM, a Ki [2] of 114 nM and a Ki [3] of 82.4 nM. The Ki [4] was 393 nM, the Ki [5] was 75.2 nM and the Ki [6] was 71.9 nM. The Ki [7] was 102 nM, the Ki [8] was 110 nM and the Ki [9] was 46.3 nM. For the same compound, the Ki [10] was 503 nM, the Ki [11] was 22.4 nM and the Ki [12] was 70.9 nM. It also gave a Ki [13] of 67 nM, a Ki [14] of 407 nM and a Ki [15] of 2100 nM. The Ki [16] was 60.4 nM, the Ki [17] was 33.8 nM and the Ki [18] was 119 nM. It also gave a Ki [19] of 249 nM, a Ki [20] of 57.9 nM and a Ki [21] of 34.9 nM. The Ki [22] was 0.83 nM and the Ki [23] was 62.4 nM.

In the case of `CCOC(=O)c1ncn2c1CN(C)C(=O)c1cc(F)ccc1-2` [FLUMAZENIL], the Activity (HEK-293T [24]) is reported as “inactive”, the Activity (HEK-293T [25]) is reported as “inactive” and the Activity (HEK-293T [26]) is reported as “inactive”.
